Bioassay records from PubChem.
OX1R antag-1 – antagonists of human orexin 1 receptor | inhibition, % at 5 µM | O43613 | CHO/OX1R cells, Fluo-8 calcium fluorescence, orexin A | 0.43% of 330,000 active;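 active = inhibition above its plate's threshold, mean inhibition of all tested compounds on the plate plus 3 SD, cut at about 37% in these data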
Target sequence (O43613 whole entry, looked up): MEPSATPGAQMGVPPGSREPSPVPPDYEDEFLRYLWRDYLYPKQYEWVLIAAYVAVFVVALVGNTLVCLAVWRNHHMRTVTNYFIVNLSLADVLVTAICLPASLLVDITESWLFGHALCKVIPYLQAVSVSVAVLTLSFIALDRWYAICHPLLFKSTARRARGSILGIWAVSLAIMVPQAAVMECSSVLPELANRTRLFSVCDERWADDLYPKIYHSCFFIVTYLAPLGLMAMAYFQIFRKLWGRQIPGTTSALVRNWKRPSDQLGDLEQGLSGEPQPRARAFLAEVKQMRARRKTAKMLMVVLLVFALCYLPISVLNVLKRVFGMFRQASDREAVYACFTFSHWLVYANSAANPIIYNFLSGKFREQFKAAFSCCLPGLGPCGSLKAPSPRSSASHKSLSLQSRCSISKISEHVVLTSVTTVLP
CHO parental Ca – counter-screen: ATP calcium response change in parental CHO cells | 0.63% of 330,000 active | parental CHO-K1, ATP-induced calcium, Fluo-8 fluorescence | inhibition, % at 5.6 µM;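 active = inhibition above that plate's mean sample inhibition plus 3 SD, cut at about 26% in these data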
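Material – parental CHO cells · Reagent – ATP stimulus · Compound – single nominal dose of 5.6 µM per compound · Detection – Fluo-8 fluorescence · Read-out basis – percent inhibition of calcium signal · Controls – ATP-challenged DMSO wells low, unchallenged DMSO wells high · Repeats – no replicates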
OX1R antag-2 – blocks the human orexin 1 receptor; inhibition, % at 6.6 µM; O43613; OX1R-expressing cells, FRET antagonist read-out; 1.8% of 330,000 active; in the data active = inhibition mostly above about 38%, no sharp cut-off; inactive = mostly below about 40%
CHO-K1 Ca antag – counter-screen for M1 antagonists: effect in parental CHO-K1 cells; ATP-induced calcium, Fluo-8 fluorescence; inhibition, % at 3 µM; 0.6% of 360,000 active; AID 602250;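 active = inhibition above a per-plate cutoff, the plate's mean sample inhibition plus 3 SD, cut at about 24% in these data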
M1 PAM parental – counter-screen for M1 PAMs: effect in parental CHO-K1 cells | ATP EC20, Fluo-8 calcium fluorescence; 0% at ATP EC20, 100% at ATP max | activation, % at 3 µM | 0.02% of 360,000 active;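 active = activation above the run cutoff, the mean activation of all test compounds plus 3 SD, cut at about 40% in these data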;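 note: peak over basal fluorescence ratio in a 140 s read after ATP addition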
CHO-K1 Ca ag – nonselective activator or artifact in parental CHO-K1 cells | Fluo-8 calcium fluorescence; scaled to maximal ATP response, vehicle zero | activation, % at 3 µM | 0.48% of 360,000 active | AID 602248; in the data active = activation above about 15%;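 note: untransfected CHO-K1 host cells lacking M1 receptor as counterscreen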
Large screens that a line does not name were inactive; ! = repeats disagree. Compounds with a hit are over-represented: about 2.9% of the library has one in this group of screens.

CC1=C(C(=O)Nc2ccc(F)cc2)C(c2ccncc2)C2=C(CCCC2=O)N1 (stereo not drawn)	CHO-K1 Ca antag 24
CC(C)Cc1nnc(NC(=O)CCC(=O)N2CCN(C3CCCC3)CC2)s1	none
c1ccc2nc3c(nc2c1)CCc1nonc1-3	OX1R antag-2 44
Cc1ccc2[nH]c(=O)c(CN(C(=O)c3cccc([N+](=O)[O-])c3)C(C)C)cc2c1	OX1R antag-2 51.4
Cc1nc2ccccn2c1C(=O)N/N=C/c1ccc([N+](=O)[O-])cc1	none (no result: CHO-K1 Ca antag, M1 PAM parental, CHO-K1 Ca ag)
CS(=O)(=O)c1cccc(NC(=O)C2CCCN2S(=O)(=O)c2ccc(F)cc2)c1 (stereo not drawn)	OX1R antag-2 55
Cn1c(=O)c(N)c2c3c(c(Br)ccc31)C(=O)c1ccccc1-2	CHO-K1 Ca ag 31.7
CC(=O)N1CCCc2cc(S(=O)(=O)N3CCCC(C(=O)N4CCN(c5ccccc5)CC4)C3)ccc21 (stereo not drawn)	CHO-K1 Ca ag 16
CCCCc1n[nH]c(=S)n1Cc1ccc(C)cc1	none
COc1ccc(CCNC(=O)Nc2cccc([N+](=O)[O-])c2)cc1	CHO-K1 Ca ag 15.5
Nn1cnnc1N/N=C/c1ccc(Cl)cc1Cl	none (no result: OX1R antag-1, CHO parental Ca, OX1R antag-2)
CCN(CC)CCNCC1C(=O)O[C@@H]2C[C@@]3(C)CCC[C@H](C)C3=C[C@H]12 (stereo partly drawn)	none
CN(c1ccc(C(=O)NCCSCc2ccccc2)cc1)S(=O)(=O)c1ccccc1	CHO-K1 Ca antag 24
Nc1ccc(-c2c3ccc(=O)cc-3oc3cc(O)ccc23)cc1C(=O)O	OX1R antag-1 84, CHO parental Ca 70, OX1R antag-2 69, CHO-K1 Ca antag 27, CHO-K1 Ca ag 133
CCN(CC)C(=O)Cn1cc(C(=O)C(=O)NCCc2c[nH]c3ccccc23)c2ccccc21	OX1R antag-2 46.3
CCN(C(=O)COC(=O)c1cccnc1SC)C1CCCCC1	OX1R antag-2 57.2
CC1(C(=O)NCc2ccccc2)CCC(=O)N1CCOc1ccccc1 (stereo not drawn)	CHO-K1 Ca antag 27 (no result: OX1R antag-1, CHO parental Ca, OX1R antag-2)
CSc1nnnn1CCn1nnnc1SC	CHO-K1 Ca antag 35.9
COc1ccc(S(=O)(=O)N(C)c2ccc(C(=O)NCc3ccncc3)cc2)cc1	none
CC(C)=CCC12Oc3cc(O)ccc3C1(O)Oc1cc3c(c(O)c1C2=O)C=CC(C)(C)O3 (stereo not drawn)	CHO parental Ca 44 (no result: CHO-K1 Ca antag, M1 PAM parental, CHO-K1 Ca ag)
CN(C)c1cccc(NC(=O)c2ccco2)c1	none
O=C(COC(=O)/C=C/c1cccc(C(F)(F)F)c1)NCc1cccs1	CHO parental Ca 36.1
CCCCn1c(N)c(N(Cc2ccccc2OC)C(=O)C(C)Oc2ccc(Br)cc2)c(=O)[nH]c1=O (stereo not drawn)	none (no result: OX1R antag-1, CHO parental Ca, OX1R antag-2)
O=C(NC1CC1)c1ccc2sc([C@H]3C[C@H](O)[C@@H](CO)O3)nc2c1	none (no result: OX1R antag-1, CHO parental Ca, OX1R antag-2)
CCOC(=O)C1CCCN(C(=O)c2ccc(Cl)c(S(=O)(=O)N3CCCCCC3)c2)C1 (stereo not drawn)	none
CCCCOCCCNc1ncnc2c1[nH]c1ccccc12	CHO parental Ca 43, OX1R antag-2 52, CHO-K1 Ca antag 30
COCCCNc1ncnc2ccc(C)cc12	none
CCc1nnc(N/N=C/c2c(Cl)cccc2Cl)n1N	OX1R antag-2 45
O=C(c1cccs1)N1CCN(c2ccc([N+](=O)[O-])cc2F)CC1	none
NC(=O)c1c(NC(=O)c2ccncc2)sc2c1CCCC2	none
O=C(Cc1n[nH]c(=O)c2ccccc12)NCc1ccc(Cl)cc1	none
Oc1ccccc1N=N/C(=N/Nc1ccccc1O)c1ccccc1	none
Cc1ccc(/C=N/NC(=O)c2nnn(-c3nonc3N)c2CSc2ccccc2)cc1	none
Cc1cc(C)c(S(=O)(=O)N2CC=C(c3ccccc3)CC2)c(C)c1	none
CC(=O)OCCn1c(=O)c2cc3c(=O)n(CCOC(C)=O)c(=O)c3cc2c1=O	OX1R antag-2 67.9
Cn1c(N)c(C(=O)Nc2ccccc2F)sc1=S	none
O=C(Nc1c2ccccc2nc2ccccc12)C(Cl)(Cl)Cl	OX1R antag-2 69.3
S=C(NCc1cccs1)Nc1cc(Cl)cc(Cl)c1	CHO parental Ca 39
